VIM-2 inhibitor = blocks Pseudomonas aeruginosa VIM-2 metallo-beta-lactamase; purified VIM-2, nitrocefin hydrolysis, epi-absorbance fluorescence; inhibition, % at 5.6 µM; hit rate 0.89% among 290,000; AID 1527;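 active = inhibition above the mean of all tested compounds plus 3 SD, cutoff set per screening run, cut at about 7.5% in these data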;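 note: red hydrolysis product quenches plate fluorescence so inhibitors raise well fluorescence; 0% = enzyme with DMSO and 100% = DMSO without enzyme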
ATG4B inhibitor = ATG4B (human) cysteine protease inhibition; Q9Y4P1; ATG4B cleavage of LC3-PLA2, NBD-HPC fluorescence, 1 h; inhibition, % at 8.33 µM; hit rate 0.51% among 340,000; AID 504462; in the data active = inhibition above about 40%
PvdQ acylase = P. aeruginosa PvdQ acylase inhibition. purified PvdQ acylase, fluorescence plate reader. inhibition, % at 10 µM. hit rate 0.063% among 340,000; in the data active = inhibition above about 30%, passing the limit was not always enough;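 note: 0% = vehicle neutral wells and 100% = reference inhibitor wells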
HKDC1 inh = inhibitors of human hexokinase HKDC1; Q2TB90; recombinant HKDC1, G6PDH/diaphorase resazurin coupled fluorescence; inhibition, % at 20 µM; hit rate 0.16% among 340,000; AID 493160;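 active = inhibition above about 35% when tested at 20 µM, limit read from the data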;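 note: plate controls were DMSO wells with enzyme for no effect and DMSO wells lacking enzyme for full effect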
Target sequence (Q2TB90 whole entry, looked up): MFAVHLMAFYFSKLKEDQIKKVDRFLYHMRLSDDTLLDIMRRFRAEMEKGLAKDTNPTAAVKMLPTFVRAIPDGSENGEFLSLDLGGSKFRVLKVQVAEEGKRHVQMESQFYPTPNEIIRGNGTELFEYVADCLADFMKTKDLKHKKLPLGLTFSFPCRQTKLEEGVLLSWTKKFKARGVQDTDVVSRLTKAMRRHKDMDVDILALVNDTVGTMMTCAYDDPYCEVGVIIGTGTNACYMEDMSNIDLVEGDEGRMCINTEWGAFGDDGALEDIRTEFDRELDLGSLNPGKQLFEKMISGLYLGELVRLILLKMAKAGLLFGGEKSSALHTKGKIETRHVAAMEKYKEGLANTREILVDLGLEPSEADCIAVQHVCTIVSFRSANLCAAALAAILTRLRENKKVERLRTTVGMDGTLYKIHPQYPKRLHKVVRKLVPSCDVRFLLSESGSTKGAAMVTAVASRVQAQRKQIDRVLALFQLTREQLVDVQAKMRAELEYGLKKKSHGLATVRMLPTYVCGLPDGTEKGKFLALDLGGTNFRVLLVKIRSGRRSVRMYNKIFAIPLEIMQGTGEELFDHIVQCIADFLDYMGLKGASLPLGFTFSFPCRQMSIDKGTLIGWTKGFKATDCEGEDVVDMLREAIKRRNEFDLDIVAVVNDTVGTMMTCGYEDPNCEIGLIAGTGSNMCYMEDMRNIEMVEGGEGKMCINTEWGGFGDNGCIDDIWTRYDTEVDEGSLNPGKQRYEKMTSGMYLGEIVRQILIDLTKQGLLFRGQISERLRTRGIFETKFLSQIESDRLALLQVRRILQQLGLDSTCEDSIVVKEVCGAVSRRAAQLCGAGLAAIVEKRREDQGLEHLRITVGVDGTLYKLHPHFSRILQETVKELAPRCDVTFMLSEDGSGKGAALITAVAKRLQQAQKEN
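Material – in-house recombinant HK5 (HKDC1) enzyme · Quantity – HKDC1 at 5 µg/mL · Buffer or medium – pH 8.0 Tris buffer with 10 mM MgCl2 · Reagent – glucose with 1 mM ATP · Dosing – single 20 µM dose · Times – reaction time 90 min, room temperature, protected from light · Technique – resorufin fluorescence at 613 nm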
beta cell repl = induces beta-cell replication in MIN6 cells. MIN6 cells proliferation, ATPlite luminescence, 48 h; cells starved in 0.2% serum; 100% = growth in 10% serum. hit rate 0.29% among 330,000. proliferation, % at 10 µM;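 active = compounds whose signal lies at least 3.5 SD above the mean of all wells on their plate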;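 note: 0% = DMSO-treated cells in low-serum medium and 100% = 10% serum control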
IMP-1 inhibitor = blocks Pseudomonas aeruginosa IMP-1 metallo-beta-lactamase. inhibition, % at 5.6 µM. hit rate 0.45% among 290,000. purified IMP-1, nitrocefin hydrolysis, epi-absorbance fluorescence;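 active = inhibition above the mean plus 3 SD of all compounds in the same screening run, cut at about 4.5% in these data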;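 note: 0% = IMP-1 with DMSO and 100% = DMSO wells lacking enzyme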
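System: purified recombinant IMP-1 beta-lactamase. Medium: Zinc- and detergent-supplemented HEPES buffer, pH 7.1. Compound: one 5.6 µM dose […]. Schedule: 15 min preincubation plus 25 min reaction at 25 °C. Technique: Epi-absorbance fluorescence, 480 nm excitation, 530 nm emission.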
Starred values were filed as active, the others as inactive; · = no result shown. The list is not random: actives were taken first. Their share in the collection is about 2%.

SMILES | VIM-2 inhibitor | ATG4B inhibitor | PvdQ acylase | HKDC1 inh | beta cell repl | IMP-1 inhibitor
O=C(O)c1ccc(Cl)c2c1C1C=CCC1C(c1ccccn1)N2 (stereo not drawn) | -1 | · | · | · | -4 | 0
Nc1ccc(S(=O)(=O)C(F)(F)F)cc1N | -1 | -3 | 3 | -1 | -2 | -2
COc1ccc(-c2nn3c(-c4ccccn4)nnc3s2)cc1OC | 12* | -11 | -14 | -9 | 1 | -2
Cc1cccc(C)c1NC(=S)N(c1ccccc1)C(C)C | 0 | -12 | -10 | 7 | -3 | -3
O=C(CCCn1c(=S)[nH]c2cc3c(cc2c1=O)OCO3)NCc1ccccc1Cl | -4 | 1 | -9 | -2 | -1 | 14*
COCCN1C(=O)/C(=C/c2ccc(N3CCCC3)cc2)SC1=S | 5 | 3 | -28 | -9 | -2 | 4.5*
COC(=O)c1cc(OC)c(OC)cc1NC(=O)c1ccc(C)o1 | 9.2* | -13 | -17 | -3 | 0 | -3
O=C(c1cc(Cl)nc2ccccc12)N1CCN(S(=O)(=O)c2ccccc2[N+](=O)[O-])CC1 | -1 | -3 | -3 | 0 | 4 | 4.5*
COc1ccc(N2CCc3c(C)nc4c(OC)cc(OC)cc4c32)c(OC)c1 | -3 | -1 | -14 | -20 | -6 | -4
Cc1cc(C)cc(OCC(=O)Nc2ccc3c(c2)C(=O)c2ccccc2C3=O)c1 | -3 | 8 | -13 | -7 | -2 | -1
COc1ccc2nc3ccccc3nc2c1N | -1 | -5 | 2 | 17 | -3 | -3
COc1ccc(/C(C#N)=C/c2cccnc2)cc1 | -2 | · | 74* | · | 0 | -1
CCOc1ccc(-c2cn3ccccc3n2)cc1 | 0 | 8 | 50* | -2 | -6 | 0
S=c1[nH]nc(-c2ccco2)n1/N=C/C(Cl)=C/c1ccccc1 | 8.1* | 7 | 2 | 11 | -4 | -3
CCCCN(C(=O)c1ccc(OC)c([N+](=O)[O-])c1)c1c(N)n(CCC)c(=O)[nH]c1=O | -2 | -3 | -4 | 3 | -1 | -5
CCOc1ccc(C=NNc2ccc(S(=O)(=O)Nc3ccccc3C(=O)O)cc2[N+](=O)[O-])cc1OC | · | 7 | 25 | 24 | -4 | ·
O=S(=O)(c1ccccc1)N1CCN(Cc2cccc(Cl)c2)CC1 | -3 | -2 | -10 | -3 | 0 | -2
CC(C)OC(=O)C[N+](C)(C)CCN1C(=O)C2C(c3ccccc3)C=CC(c3ccccc3)C2C1=O (stereo not drawn) | 1 | 5 | -6 | 2 | 3 | 13*
C=CCNC(=O)c1onc(CSc2ccc(Cl)cc2)c1C(=O)O | -2 | 4 | -17 | -4 | 1 | -2
COc1ccccc1Nc1cc(C)nc(Nc2ccccc2OC)n1 | · | 7 | -9 | -1 | -4 | ·
O=C1C2CC=C(Cl)CC2C(=O)N1CCc1c[nH]c2ccccc12 (stereo not drawn) | 0 | 1 | -5 | -5 | -3 | -1
CC(C)c1ccccc1OS(N)(=O)=O | 0 | 5 | -11 | -1 | -4 | -4
COc1cc(C2Nc3cc(Cl)c(S(N)(=O)=O)cc3S(=O)(=O)N2)cc(OC)c1OC (stereo not drawn) | 2 | 9 | -3 | 0 | -3 | 0
CCC1=NN2C(=N)/C(=C\c3ccc(OCCOc4ccc(NC(C)=O)cc4)c(OC)c3)C(=O)N=C2S1 | 10* | -1 | -9 | 4 | 1 | -3
CCOC(=O)COc1cc(OCC(=O)OCC)c2c3c(c(=O)oc2c1)CCCC3 | 9.4* | -8 | -20 | 11 | -2 | -2
SMILES | VIM-2 inhibitor | ATG4B inhibitor | PvdQ acylase | HKDC1 inh | beta cell repl | IMP-1 inhibitor
COc1cccc(-c2nn3c(-c4ccccn4)nnc3s2)c1 | 8.0* | 1 | -3 | -5 | -2 | -2
CC(=O)c1c(C)[nH]c(C(=O)N2CCN(c3ccccn3)CC2)c1C | -5 | -2 | -19 | -4 | -3 | -4
CCCN(CCC)c1nc2ccccc2n2c(C)nnc12 | 0 | -13 | 3 | 2 | -2 | -2
CCCCN(CC)CCCNC(=O)c1cc2c(=O)[nH]c3ccccc3c2s1 | 11* | -8 | -13 | 6 | -3 | -3
COc1ccc2nc(Cl)cc(Cl)c2c1 | -1 | 2 | -17 | 1 | 5 | -2
COc1cccc(NC(=O)Cn2cnc3c(oc4nc5c(cc43)CCCC5)c2=O)c1 | -2 | -3 | -7 | 0 | -2 | -2
CCOc1ccc(NC(=O)CSc2nc(=O)n(CCCN3CCOCC3)c3c2CCC3)cc1 | · | -8 | -5 | 5 | 5 | ·
COc1ccc(-c2cc(C(=O)Nc3ccc(Br)cc3)no2)cc1 | 0 | 4 | -10 | -4 | -2 | 20*
N#CC(C#N)=C1NC(N)=C(C#N)C(c2ccccc2)=C1C#N | -2 | · | -6 | · | -1 | 23*
COc1ccc(CCNc2nc(N3CCCCC3)nc(N3CCCCC3)n2)cc1OC | -1 | 2 | -3 | 10 | -4 | 0
Cc1cccc(C(=O)NNC(=O)C2CC2)c1 | 8.7* | -4 | -1 | -2 | 0 | -2
O=C(Nc1ccc(O)cc1)N1CCOCC1 | -2 | 4 | -11 | -7 | -2 | 0
O=c1/c(=C/c2ccco2)sc2nc(-c3ccccc3Br)nn12 | 1 | 4 | -4 | 4 | -1 | 5.2*
CCN(CC)CCSc1nnc2c3ccccc3n(CCc3ccccc3)c2n1 | 11* | -11 | 4 | -6 | -5 | -3
COc1cccc2c1NC(C(=O)O)C1CC=CC21 (stereo not drawn) | 9.5* | 18 | -17 | 12 | 3 | 2
CC1CCCN(C2=C(NS(=O)(=O)c3ccc(Br)cc3)C(=O)c3ccccc3C2=O)C1 (stereo not drawn) | 11* | 8 | -7 | 18 | -3 | 1
CN(/N=C/c1cc(Cl)ccc1O)C1=NS(=O)(=O)c2ccccc21 | 10* | -29 | 7 | -1 | -7 | 0
CCOC(=O)CC1(C)NC(C(=O)O)C(C)(C)S1 (stereo not drawn) | · | 5 | -9 | -3 | · | ·
Oc1ccc(/C=N/n2c(-c3ccccc3)n[nH]c2=S)cc1Br | 8 | 7 | -9 | -1 | -1 | -4
CC(=O)Oc1ccc(N(c2ccccc2)S(=O)(=O)c2ccc(C)cc2)cc1 | 1 | 7 | -18 | 4 | -1 | 0
S=c1[nH]nc(-c2ccncc2)n1Cc1ccccc1 | 5 | -2 | -9 | -11 | -2 | -2
Cn1c(C(=O)NCCN2CCOCC2)cc2c(=O)n(C)c3ccccc3c21 | 13* | -2 | 4 | 3 | 6 | -3
Nc1cccc2[nH]c(C(F)(F)F)nc12 | 3 | 10 | -3 | 20 | 7 | 15*
CCOc1cc(C(c2c(C)[nH][nH]c2=O)c2c(C)[nH][nH]c2=O)cc(Br)c1OC | -1 | 2 | 1 | -3 | -3 | -1
Cc1cn(-c2cc(NC(=O)c3ccc(C)c(NC(=O)c4cccc(-c5cn[nH]c(=O)c5)c4)c3)cc(C(F)(F)F)c2)cn1 | 2 | -22 | 1 | 10 | -1 | 20*

Screening data: PubChem, several laboratories
